Assay results taken from publication PMC7677148 (European Journal of Drug Metabolism and Pharmacokinetics, 2020).
Like-named read-outs stand apart in the source and are kept apart here.

What was measured:
[1] = target: T1, OATP1B1 (Homo sapiens, UniProt Q9Y6L6); test: OATP1B1 inhibition assay; assay type: cell-based
T1 sequence (Q9Y6L6 1-691): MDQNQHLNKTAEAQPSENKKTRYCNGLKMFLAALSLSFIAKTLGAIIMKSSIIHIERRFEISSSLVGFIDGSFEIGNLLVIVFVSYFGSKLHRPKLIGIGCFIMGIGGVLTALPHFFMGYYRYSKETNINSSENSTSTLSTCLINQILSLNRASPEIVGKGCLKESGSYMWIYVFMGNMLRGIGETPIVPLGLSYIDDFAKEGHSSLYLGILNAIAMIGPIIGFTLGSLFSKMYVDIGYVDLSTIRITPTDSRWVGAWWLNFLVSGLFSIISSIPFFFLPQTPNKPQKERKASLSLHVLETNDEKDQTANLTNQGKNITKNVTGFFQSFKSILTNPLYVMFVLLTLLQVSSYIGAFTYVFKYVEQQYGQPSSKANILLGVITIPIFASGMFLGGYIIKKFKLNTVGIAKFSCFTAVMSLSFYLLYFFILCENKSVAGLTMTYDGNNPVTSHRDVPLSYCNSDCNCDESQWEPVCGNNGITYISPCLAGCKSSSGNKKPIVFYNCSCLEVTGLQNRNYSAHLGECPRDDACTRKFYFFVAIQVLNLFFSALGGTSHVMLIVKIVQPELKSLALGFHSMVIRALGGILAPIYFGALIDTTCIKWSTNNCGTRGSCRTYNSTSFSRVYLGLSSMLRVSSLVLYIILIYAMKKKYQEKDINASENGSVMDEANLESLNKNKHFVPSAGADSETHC
In short: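 Stably transfected OATP1B1- or OATP1B3-HEK293 cells and empty-vector HEK293 control, grown in DMEM/10% FCS with G418. Cells exposed 10 min at 37 °C to 2.5 µM 8-FcA ± test compound (0.1–100 µM, in PBS/2% FCS). After washing, median intracellular fluorescence read by flow cytometry (30,000 cells, viable gate). With/without-inhibitor ratio normalised to control line. 8 replicates/concentration, 3–5 experiments. Four-parameter fit gives IC50. Rifampicin control.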

[2] = target: T2, OATP2B1 (Homo sapiens, UniProt O94956); test: OATP2B1 inhibition assay; assay type: cell-based
T2 sequence (O94956 1-709): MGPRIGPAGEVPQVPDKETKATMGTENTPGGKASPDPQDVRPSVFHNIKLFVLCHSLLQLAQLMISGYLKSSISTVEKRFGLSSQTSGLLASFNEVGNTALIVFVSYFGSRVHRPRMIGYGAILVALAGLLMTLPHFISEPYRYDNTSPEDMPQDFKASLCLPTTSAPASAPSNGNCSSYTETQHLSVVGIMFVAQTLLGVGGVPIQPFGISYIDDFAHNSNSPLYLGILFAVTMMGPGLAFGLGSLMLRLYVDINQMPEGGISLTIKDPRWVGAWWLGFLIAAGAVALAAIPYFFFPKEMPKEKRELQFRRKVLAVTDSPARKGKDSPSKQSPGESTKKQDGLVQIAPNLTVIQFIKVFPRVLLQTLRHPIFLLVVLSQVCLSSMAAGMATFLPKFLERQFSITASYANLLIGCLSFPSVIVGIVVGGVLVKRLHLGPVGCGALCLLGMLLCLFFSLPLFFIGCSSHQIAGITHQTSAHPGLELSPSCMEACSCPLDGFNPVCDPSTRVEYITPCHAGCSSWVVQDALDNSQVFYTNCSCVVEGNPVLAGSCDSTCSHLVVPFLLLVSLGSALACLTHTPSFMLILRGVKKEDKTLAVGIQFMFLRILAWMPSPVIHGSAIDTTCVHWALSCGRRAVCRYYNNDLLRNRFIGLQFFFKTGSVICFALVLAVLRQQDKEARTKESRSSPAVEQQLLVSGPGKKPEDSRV
In short: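 HEK293 cells with tetracycline-inducible OATP2B1, grown in DMEM/Ham's F12/10% FCS and induced with 1 µg/ml tetracycline 72 h before assay. Substrate 1 µM DBF ± test compound (0.1–100 µM, in PBS/2% FCS), 10 min at 37 °C. After washing, median intracellular fluorescence read by flow cytometry. Normalised to non-induced cells. 8 replicates/concentration, 3–5 experiments. IC50 from four-parameter fit. Naringin control inhibitor.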

[3] = target: T3, OATP1B3 (Homo sapiens, UniProt Q9NPD5); test: OATP1B3 inhibition assay; assay type: cell-based
T3 sequence (Q9NPD5 1-702): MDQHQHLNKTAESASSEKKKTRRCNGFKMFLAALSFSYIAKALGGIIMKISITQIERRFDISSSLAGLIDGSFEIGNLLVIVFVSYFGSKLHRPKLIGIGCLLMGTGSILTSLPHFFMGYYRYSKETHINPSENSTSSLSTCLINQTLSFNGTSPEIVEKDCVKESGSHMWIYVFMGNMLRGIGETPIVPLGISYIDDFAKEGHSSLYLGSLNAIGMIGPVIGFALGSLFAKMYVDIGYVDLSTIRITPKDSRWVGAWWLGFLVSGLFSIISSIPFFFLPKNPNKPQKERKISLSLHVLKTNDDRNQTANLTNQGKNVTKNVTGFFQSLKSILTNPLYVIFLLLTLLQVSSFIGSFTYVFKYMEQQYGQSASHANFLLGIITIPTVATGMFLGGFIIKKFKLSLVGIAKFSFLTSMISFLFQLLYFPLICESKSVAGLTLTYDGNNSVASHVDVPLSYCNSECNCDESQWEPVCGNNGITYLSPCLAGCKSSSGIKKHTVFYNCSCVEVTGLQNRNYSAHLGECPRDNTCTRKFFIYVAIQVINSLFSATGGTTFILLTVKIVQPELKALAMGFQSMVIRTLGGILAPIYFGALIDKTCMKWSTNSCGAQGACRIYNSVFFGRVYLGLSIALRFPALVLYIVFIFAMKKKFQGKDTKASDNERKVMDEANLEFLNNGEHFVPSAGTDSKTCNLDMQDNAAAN

[4] = target: T3, OATP1B3; settings: read-out: OATP1B3 IC50; control inhibitor; 8-FcA uptake; cited from earlier work
[5] = target: T1, OATP1B1; settings: read-out: OATP1B1 IC50; control inhibitor; 8-FcA uptake; cited from earlier work
[6] = rats; cited from earlier work

Row | Structure (SMILES) | IC50 [1] [µM] | IC50 [2] [µM] | IC50 [3] [µM] | potency for OATP1B3 relative to rifampicin ([3]; comparison of IC50 values) | IC50 [4] [µM] | IC50 [5] [µM] | bioavailability [6] [%]
1 | C[C@@H]1O[C@@H](OC[C@H]2O[C@@H](Oc3cc(O)c4c(c3)O[C@H](c3ccc(O)cc3)CC4=O)[C@H](O)[C@@H](O)[C@@H]2O)[C@H](O)[C@H](O)[C@H]1O [Narirutin, narirutin] | > 100 | 14.2 ± 3.5 | > 100 | – | – | – | –
2 | C[C@@H]1O[C@@H](O[C@H]2[C@H](Oc3cc(O)c4c(c3)O[C@H](c3ccc(O)cc3)CC4=O)O[C@H](CO)[C@@H](O)[C@@H]2O)[C@H](O)[C@H](O)[C@H]1O [Naringin, naringin, reference compound] | > 100 | 6.9 ± 1.4 | > 100 | – | – | – | –
3 | CO[C@H]1/C=C/O[C@@]2(C)Oc3c(C)c(O)c4c(O)c(c(/C=N/N5CCN(C)CC5)c(O)c4c3C2=O)NC(=O)/C(C)=C\C=C\[C@H](C)[C@H](O)[C@@H](C)[C@@H](O)[C@@H](C)[C@H](OC(C)=O)[C@@H]1C [Rifampicin, rifampicin] | – | – | – | – | ~2 | ~2 | –

Second part, led by results:

Row | IC50 [1] [µM] | IC50 [2] [µM] | IC50 [3] [µM] | potency for OATP1B3 relative to rifampicin ([3]; comparison of IC50 values) | Structure (SMILES) | IC50 [4] [µM] | IC50 [5] [µM] | bioavailability [6] [%]
4 | 8 ± 2.6 | 5.4 ± 0.6 | 21.1 ± 3.4 | about ten times lower | COc1ccc(-c2cc(=O)c3c(OC)c(OC)c(OC)cc3o2)cc1OC [Sinensetin, sinensetin] | – | – | –
5 | 2.1 ± 0.7 | 1.6 ± 0.4 | 6.6 ± 0.4 | – | COc1ccc(-c2cc(=O)c3c(OC)c(OC)c(OC)c(OC)c3o2)cc1OC [Nobiletin, nobiletin] | – | – | 36
6 | 4.8 ± 1.7 | 1.6 ± 0.8 | 5.6 ± 1 | – | COc1ccc(-c2cc(=O)c3c(OC)c(OC)c(OC)c(OC)c3o2)cc1 [Tangeretin, tangeretin] | – | – | 27
